# ChEMBL document CHEMBL1154860, “Synthesis and investigation of inhibition effect of fluorinated sulfonamide derivatives on carbonic anhydrase” (Eur J Med Chem, 2010)
# pIC50: −log10 of the molar value. The source made the active and inactive calls. No cut-off for these calls is given here.
# System: not listed separately
# Assay: Cytotoxicity in sheep RBC assessed as hemolysis at 31.25 uM after 20 mins
# Assay type: cell-based, Ovis aries
# Settings: erythrocyte
# In short: (§1)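 Sheep erythrocytes were washed three times in PBS pH 7.4 just before the assay and used at a final 5% cell concentration in the same buffer. After incubation with compound, samples were centrifuged and supernatant absorbance was read at 405 nm. The 0% and 100% hemolysis references were erythrocyte stock in PBS and in distilled water, processed identically.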
row,SMILES,Activity
1,[NH-]S(=O)(=O)C(F)(F)C(F)(F)C(F)(F)C(F)(F)C(F)(F)C(F)(F)C(F)(F)C(F)(F)F.[Na+] [SODIUM PERFLUOROOCTANESULFONAMIDE],Toxic

# System: not listed separately
# Assay: Cytotoxicity in sheep RBC assessed as hemolysis at 0.125 to 1000 uM after 20 mins
# Assay type: cell-based, Ovis aries
# Settings: erythrocyte
# In short: as §1
row,SMILES,Activity
1,NS(=O)(=O)C(F)(F)C(F)(F)C(F)(F)C(F)(F)C(F)(F)C(F)(F)F,Non-toxic

# Target: Carbonic anhydrase 2 (Homo sapiens, UniProt P00918)
# Assay: Inhibition of human carbonic anhydrase 2 assessed as conversion of 4-nitrophenyl acetate to 4-nitrophnolate after 5 mins
# Settings: not given
row,SMILES,pIC50
1,[NH-]S(=O)(=O)C(F)(F)C(F)(F)C(F)(F)C(F)(F)C(F)(F)C(F)(F)F.[Na+] [SODIUM PERFLUOROHEXANESULFONAMIDE],6.91

# Organism: Bos taurus
# Assay: Inhibition of bovine carbonic anhydrase assessed as conversion of 4-nitrophenyl acetate to 4-nitrophnolate at 0.27 to 2.07 uM after 5 mins
# Settings: not given
# In short: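 Native bovine CA, concentration set from A280 (2.9 × 10^-6 M). Initial rate of 4-nitrophenyl acetate hydrolysis followed at 348 nm at pH 8. Substrate was 1.04 × 10^-3 to 1.875 × 10^-4 M, prepared in acetone/water, and inhibitors were dissolved in water. Non-enzymatic hydrolysis was subtracted, each point was run in triplicate, and values are means of 3 assays.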
row,SMILES,inhibition
1,CCCCCCCCS(N)(=O)=O,inactive
2,CCCCCCS(N)(=O)=O,inactive

# Target: not listed separately
# Assay: Inhibition of bovine carbonic anhydrase assessed as conversion of 4-nitrophenyl acetate to 4-nitrophnolate after 5 mins
# Parameters: species or system Bos taurus
# Settings: not given
# In short: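 Bovine CA at 2.9 × 10^-6 M (concentration set from A280) measured by initial rate of 4-nitrophenyl acetate hydrolysis, substrate in acetone/water over a range of concentrations. 4-Nitrophenolate formation followed at 348 nm, pH 8, with non-enzymatic hydrolysis subtracted. Inhibitors dissolved in distilled–deionized water. Triplicates at each substrate and inhibitor concentration; IC50 is the mean of 3 assays.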
row,SMILES,pIC50
1,[NH-]S(=O)(=O)C(F)(F)C(F)(F)C(F)(F)C(F)(F)C(F)(F)C(F)(F)F.[Na+] [SODIUM PERFLUOROHEXANESULFONAMIDE],5.86
2,NS(=O)(=O)C(F)(F)C(F)(F)C(F)(F)C(F)(F)F,5.83
3,NS(=O)(=O)CCC(F)(F)C(F)(F)C(F)(F)C(F)(F)C(F)(F)C(F)(F)C(F)(F)C(F)(F)F,5.78
4,[NH-]S(=O)(=O)C(F)(F)C(F)(F)C(F)(F)C(F)(F)C(F)(F)C(F)(F)C(F)(F)C(F)(F)F.[Na+] [SODIUM PERFLUOROOCTANESULFONAMIDE],5.75
5,NS(=O)(=O)CCC(F)(F)C(F)(F)C(F)(F)C(F)(F)C(F)(F)C(F)(F)F,5.72
6,NS(=O)(=O)C(F)(F)C(F)(F)C(F)(F)C(F)(F)C(F)(F)C(F)(F)C(F)(F)C(F)(F)F,5.80
7,CC(=O)Nc1nnc(S(N)(=O)=O)s1 [ACETAZOLAMIDE],5.87
8,NS(=O)(=O)C(F)(F)C(F)(F)C(F)(F)C(F)(F)C(F)(F)C(F)(F)C(F)(F)F,5.76
9,NS(=O)(=O)C(F)(F)C(F)(F)C(F)(F)C(F)(F)F [SODIUM PERFLUOROBUTANESULFONAMIDE],5.78
10,NS(=O)(=O)C(F)(F)C(F)(F)C(F)(F)C(F)(F)S(N)(=O)=O,5.76
11,NS(=O)(=O)C(F)(F)F [TRIFLUOROMETHANESULFONAMIDE],5.83
12,NS(=O)(=O)CCC(F)(F)C(F)(F)C(F)(F)C(F)(F)F,5.68
13,NS(=O)(=O)C(F)(F)C(F)(F)C(F)(F)C(F)(F)C(F)(F)C(F)(F)F,5.83

# System: not listed separately
# Assay: Cytotoxicity in sheep RBC assessed as hemolysis at 62.5 uM after 20 mins
# Assay type: cell-based, Ovis aries
# Settings: erythrocyte
# In short: as §1
row,SMILES,Activity
1,NS(=O)(=O)C(F)(F)C(F)(F)C(F)(F)C(F)(F)C(F)(F)C(F)(F)C(F)(F)C(F)(F)F,Toxic

# System: not listed separately
# Assay: Cytotoxicity in sheep RBC assessed as hemolysis at 1000 uM after 20 mins
# Assay type: cell-based, Ovis aries
# Settings: erythrocyte
# In short: as §1
row,SMILES,Activity
1,[NH-]S(=O)(=O)C(F)(F)C(F)(F)C(F)(F)C(F)(F)C(F)(F)C(F)(F)F.[Na+] [SODIUM PERFLUOROHEXANESULFONAMIDE],Non-toxic
2,NS(=O)(=O)C(F)(F)C(F)(F)C(F)(F)C(F)(F)C(F)(F)C(F)(F)F,Non-toxic
